Reference: ChEMBL document CHEMBL1153905, “Functionalized 3-benzylidene-indolin-2-ones: inducers of NAD(P)H-quinone oxidoreductase 1 (NQO1) with antiproliferative activity” (Bioorg Med Chem, 2009)
One block for each molecule: values may come before it.

Columns and labels:
[1] = Cytotoxicity against mouse Hepa-1c1c7 cells after 48 hrs by MTT assay; assay type: cell-based; conditions: hepa-1c1c7, 48 h
In short: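 Murine hepatoma cells in α-MEM with 10% heat- and charcoal-treated fetal calf serum, passages 6–17; MTT read-out as for the cancer lines but with 48 h compound exposure. Highest concentration tested 25 µM. IC50 from survival-versus-concentration curve; mean and SD, n = 3.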

[2] = target: T1, CYP1A1 (Mus musculus, UniProt P00184); assay: Induction of CYP1A1 activity in mouse Hepa-1c1c7 cells assessed as induction ratio at 5 nM after 48 hrs by EROD assay relative to control; assay type: ADME, cell-based
T1 sequence (P00184 whole entry): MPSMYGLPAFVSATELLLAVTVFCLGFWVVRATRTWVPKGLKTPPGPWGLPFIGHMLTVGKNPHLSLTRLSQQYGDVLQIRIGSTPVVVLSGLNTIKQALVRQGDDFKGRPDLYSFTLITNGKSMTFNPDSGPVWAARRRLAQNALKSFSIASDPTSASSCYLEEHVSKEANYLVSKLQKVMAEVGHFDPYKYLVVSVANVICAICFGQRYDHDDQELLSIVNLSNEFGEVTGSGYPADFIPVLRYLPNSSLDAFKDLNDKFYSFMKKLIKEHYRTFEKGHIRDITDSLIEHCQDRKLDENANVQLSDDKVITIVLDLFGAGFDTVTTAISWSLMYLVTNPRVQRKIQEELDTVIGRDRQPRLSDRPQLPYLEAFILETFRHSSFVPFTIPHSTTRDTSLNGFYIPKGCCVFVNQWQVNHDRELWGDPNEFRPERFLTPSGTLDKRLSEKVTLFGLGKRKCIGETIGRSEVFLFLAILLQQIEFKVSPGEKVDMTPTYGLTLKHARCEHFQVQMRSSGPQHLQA
In short: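 Hepa1c1c7 cells were seeded at 10,000 per well and grown 24 h. They were then exposed 48 h to compound (final DMSO 0.5% v/v) at about 4 × the NQO1 CD. After a PBS wash, cells got 5 µM 7-ethoxyresorufin plus 2 mM salicylamide in medium, 37 °C, 40 min. Resorufin was read at ex 530/em 590 nm, corrected for compound fluorescence. Ratio = (F treated − blank)/(F DMSO control − blank); mean ± SD, n = 3.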

[3] = target: NAD(P)H dehydrogenase [quinone] 1 (Mus musculus) (UniProt Q64669); assay: Induction of NQO1 activity in mouse Hepa-1c1c7 cells assessed as induction ratio at 5 nM after 48 hrs by MTT assay relative to control; assay type: cell-based
Chain of NAD(P)H dehydrogenase [quinone] 1 (Mus musculus) (Q64669 whole entry): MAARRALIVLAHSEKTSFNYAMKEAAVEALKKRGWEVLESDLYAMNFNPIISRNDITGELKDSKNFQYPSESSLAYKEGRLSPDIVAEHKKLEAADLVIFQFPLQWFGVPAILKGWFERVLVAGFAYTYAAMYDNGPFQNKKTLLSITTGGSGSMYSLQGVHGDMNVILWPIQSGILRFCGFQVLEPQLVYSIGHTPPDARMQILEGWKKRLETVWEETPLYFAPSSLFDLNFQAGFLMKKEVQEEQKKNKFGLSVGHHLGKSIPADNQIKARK
In short: (§1)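 Hepa1c1c7 cells, 10,000 per well, 24 h, were then treated 48 h (DMSO ≤0.5%). Digitonin/EDTA lysates were assayed for menadione-dependent MTT-formazan formation using a G6P/G6PDH NADPH-generating mix with FAD at pH 7.4. The reaction ran 5 min, was stopped with dicoumarol, and read at A590. Degree of induction = (A test − blank)/(A control − blank). Ratios were read off the induction–concentration plot at the EROD test concentration.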

[4] = Ratio of induction of NQO1 activity to induction of CYP1 activity in mouse Hepa-1c1c7 cells at 5 nM after 48 hrs
[5] = tested on: HCT-116; assay: Antiproliferative activity against human HCT116 cells after 72 hrs by MTT assay; assay type: functional, cell-based; conditions: HCT-116, 72 h
In short: (§2)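 Cells seeded at 10,000 (MCF7), 4000 (HCT116) or 5000 (CCL186) per well and grown 24 h; MCF7 and CCL186 in EMEM with pyruvate, glutamine, 10% FBS; HCT116 in McCoy's 5A with 10% FBS. Compounds from DMSO stocks (≤1% DMSO final), 72 h exposure; MTT 0.5 mg/ml for 3 h, formazan in DMSO read at 590 nm. IC50 from sigmoidal survival curve, three separate occasions.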

[6] = tested on: MCF7; assay: Antiproliferative activity against human MCF7 cells after 72 hrs by MTT assay; assay type: functional, cell-based; conditions: MCF7, 72 h; in short: as §2
[7] = Antiproliferative activity against human CCL186 cells after 72 hrs by MTT assay; assay type: cell-based; conditions: CCL186, 72 h; in short: as §2
[8] = tested on: MCF7; assay: Selectivity ratio of IC50 for human CCL186 cells to IC50 for human MCF7 cells
In short: (§3)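 MTT assay. MCF7 and CCL186 cells were grown in EMEM/10% FBS, HCT116 in McCoy's 5A/10% FBS. Seeding was 10,000 (MCF7), 4000 (HCT116) and 5000 (CCL186) cells per well, 24 h. Compound exposure was 72 h, DMSO ≤1% final. MTT 0.5 mg/ml for 3 h, formazan dissolved in DMSO, A590. IC50 came from sigmoidal survival curves, with 3 separate occasions per concentration. Ratio = IC50 CCL186 / IC50 of the cancer line.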

[9] = Selectivity ratio of IC50 for human CCL186 cells to IC50 for human HCT116 cells; assay type: ADME, cell-based, HCT-116; conditions: CCL186 cells and HCT116 cells, read-out: Ratio IC50; in short: as §3
[10] = tested on: HCT-116; assay: Cell cycle arrest in human HCT116 cells released from G1 block assessed as accumulation at sub G1 phase at 15 uM after 24 hrs by flow cytometry; assay type: functional
[11] = tested on: HCT-116; assay: Cell cycle arrest in human HCT116 cells released from G2 block assessed as accumulation at sub G1 phase at 15 uM after 24 hrs by flow cytometry; assay type: functional
[12] = tested on: HCT-116; assay: Cell cycle arrest in human HCT116 cells released from G1 block assessed as accumulation at G1 phase at 15 uM after 24 hrs by flow cytometry; assay type: functional
[13] = tested on: HCT-116; assay: Cell cycle arrest in human HCT116 cells released from G2 block assessed as accumulation at G1 phase at 15 uM after 24 hrs by flow cytometry; assay type: functional
[14] = tested on: HCT-116; assay: Cell cycle arrest in human HCT116 cells released from G1 block assessed as accumulation at S phase at 15 uM after 24 hrs by flow cytometry; assay type: functional
[15] = tested on: HCT-116; assay: Cell cycle arrest in human HCT116 cells released from G2 block assessed as accumulation at S phase at 15 uM after 24 hrs by flow cytometry; assay type: functional
[16] = tested on: HCT-116; assay: Cell cycle arrest in human HCT116 cells released from G1 block assessed as accumulation at G2/M phase at 15 uM after 24 hrs by flow cytometry; assay type: functional
[17] = tested on: HCT-116; assay: Cell cycle arrest in human HCT116 cells released from G2 block assessed as accumulation at G2/M phase at 15 uM after 24 hrs by flow cytometry; assay type: functional
[18] = target: NAD(P)H dehydrogenase [quinone] 1 (Mus musculus) (UniProt Q64669); assay: Induction of NQO1 activity in mouse Hepa-1c1c7 cells assessed as induction ratio at 0.05 uM after 48 hrs by MTT assay relative to control; assay type: cell-based; in short: as §1
[19] = target: T1, CYP1A1; assay: Induction of CYP1A1 activity in mouse Hepa-1c1c7 cells assessed as induction ratio at 0.05 uM after 48 hrs by EROD assay relative to control; assay type: ADME, cell-based
In short: (§4)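 About 10,000 Hepa1c1c7 cells/well cultured 24 h, then compound (0.5% DMSO final) for 48 h, at roughly 4 × the concentration doubling NQO1 activity. After PBS wash, cells given 5 µM 7-ethoxyresorufin plus 2 mM salicylamide, 37 °C, 40 min; resorufin fluorescence ex 530/em 590 nm, corrected for compound fluorescence. Ratio = (treated − blank)/(DMSO control − blank); mean ± SD, n = 3.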

[20] = target: T1, CYP1A1; assay: Induction of CYP1A1 activity in mouse Hepa-1c1c7 cells assessed as induction ratio at 0.5 uM after 48 hrs by EROD assay relative to control; assay type: ADME, cell-based; in short: as §4
[21] = target: NAD(P)H dehydrogenase [quinone] 1 (Mus musculus) (UniProt Q64669); assay: Induction of NQO1 activity in mouse Hepa-1c1c7 cells assessed as induction ratio at 0.5 uM after 48 hrs by MTT assay relative to control; assay type: cell-based; in short: as §1
[22] = target: T1, CYP1A1; assay: Induction of CYP1A1 activity in mouse Hepa-1c1c7 cells assessed as induction ratio at 0.1 uM after 48 hrs by EROD assay relative to control; assay type: ADME, cell-based; in short: as §4
[23] = target: NAD(P)H dehydrogenase [quinone] 1 (Mus musculus) (UniProt Q64669); assay: Induction of NQO1 activity in mouse Hepa-1c1c7 cells assessed as induction ratio at 0.1 uM after 48 hrs by MTT assay relative to control; assay type: cell-based; in short: as §1

SMILES: O=C1Nc2cc(F)ccc2/C1=C\c1cccc(C(F)(F)F)c1
IC50 [5]: 8.4 µM
IC50 [6]: 8.9 µM
IC50 [7]: 7.5 µM
Ratio IC50 [8]: 0.9
selectivity ratio [9]: 0.8
Activity [10]: 12.68%
Activity [11]: 2.49%
Activity [12]: 64.93%
Activity [13]: 64.15%
Activity [14]: 8.04%
Activity [15]: 8.82%
Activity [16]: 14.58%
Activity [17]: 25%
IC50 [1]: 2.2 µM
Ratio [18]: 3.31
fold induction at 48 h, 0.05 µM [19]: 1.23

SMILES: COc1ccc(/C=C2/C(=O)Nc3ccccc32)cc1O
fold induction at 48 h, 0.5 µM [20]: 2.66
IC50 [1]: 11.9 µM
Ratio [21]: 3.13

SMILES: COc1cccc(/C=C2/C(=O)Nc3cc(Cl)ccc32)c1
fold induction at 48 h, 0.1 µM [22]: 1.51
IC50 [1]: > 25 µM
Ratio [23]: 2.56

SMILES: O=C1Nc2ccccc2/C1=C1\C(=O)Nc2ccccc21 [ISOINDIGO]
fold induction at 48 h, 0.1 µM [22]: 1.44
IC50 [1]: > 25 µM
Ratio [23]: 2.8

SMILES: COc1ccc(/C=C2/C(=O)Nc3cc(F)ccc32)cc1O
fold induction at 48 h, 0.5 µM [20]: 2.05
IC50 [1]: 15.6 µM
Ratio [21]: 4.1

SMILES: O=C1Nc2ccccc2/C1=C1\C(=O)Nc2cc(F)ccc21
IC50 [1]: > 25 µM
fold induction at 48 h, 0.005 µM [2]: 2.75
Ratio [3]: 2.56
Ratio [4]: 0.93

Further lines, with some results ahead:

fold induction at 48 h, 0.005 µM [2]: 3.23
Ratio [3]: 2.96
SMILES: O=C1Nc2cc(C(F)(F)F)ccc2/C1=C1\C(=O)Nc2ccc(Cl)cc21
IC50 [1]: 9.8 µM
Ratio [4]: 0.92

fold induction at 48 h, 0.005 µM [2]: 3.01
Ratio [3]: 2.99
SMILES: O=C1Nc2ccccc2/C1=C1\C(=O)Nc2cc(C(F)(F)F)ccc21
IC50 [1]: > 25 µM
Ratio [4]: 0.99

fold induction at 48 h, 0.005 µM [2]: 3.72
Ratio [3]: 3.09
SMILES: O=C1Nc2cc(C(F)(F)F)ccc2/C1=C1\C(=O)Nc2ccc(F)cc21
IC50 [1]: > 25 µM
Ratio [4]: 0.83
